Test results reported in PMC12415985 (Journal of medicinal chemistry, 2025).
Read-outs that look alike come from different tables or passages of the source.

Legend:
TgME49-Fluc [1] = test: Time dependent tachyzoite inhibition, 4 h washout vs 72 h continuous; type: cell-based, Toxoplasma gondii; details: vs continuous 72 h
TgME49-EW intact cysts = test: Intact tissue cyst treatment and plaque outgrowth assay; type: cell-based, Toxoplasma gondii
Method in brief: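 Percoll-purified brain tissue cysts (10 per compound) were exposed to 3xEC90 in tubes at 37°C for 4 or 24 h, then washed 3× with PBS. Bradyzoites were freed by acid-pepsin, neutralized, and split into parallel 6-well plates with compound (constant) or without (washout). Plates ran 12−14 days at 37°C, 5% CO2. Plaques were ethanol-fixed, crystal-violet stained, counted by microscopy and normalized to the DMSO control.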

TgME49-Fluc [2] = test: Luciferase-based tachyzoite growth inhibition assay; type: cell-based, Toxoplasma gondii; details: for EC50: read-out: TgM49 EC50
[3] = system: Tg68pBAG1:nLuc,DHFR bradyzoites; test: In vitro differentiated bradyzoite growth inhibition; type: cell-based, Toxoplasma gondii; details: for EC50: Toxoplasma gondii
TgME49-EW bradyzoites = test: Ex vivo purified; type: cell-based, Toxoplasma gondii; details: 3X EC90, 4 h washout vs continual treatment
TgME49-FLuc tachyzoites [4] = details: for Survivors / Culture positive / Plaque positive: n=8
TgRH-PheRS[L497I]-FLuc = test: Growth inhibition of PheRS L497I resistant line vs parental line; type: cell-based, Toxoplasma gondii; details: EC50 fold resistance, TgL497I vs parental TgRHΔhxgprtΔku80
Method in brief: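 Firefly-luciferase tachyzoites were used: the PheRS[L497I] line, made in the parental TgRHΔΔ-FLuc (type I) strain, and the parental line itself. Each well of confluent HFF got 5×10^3 fresh tachyzoites and a 3-fold compound series, at 0.1% DMSO final. After 72 h at 37°C, cells were lysed and luciferase read. […] FR = resistant EC50 / parental EC50.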

HepG2 cells = test: Host cell cytotoxicity, HepG2; type: cell-based, human
THP-1 cells = test: Host cell cytotoxicity, THP-1; type: cell-based, human
Method in brief: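 THP-1 cells were seeded at 10×10^3/well and differentiated with 10 ng/mL PMA for 24 h before compound addition. Compounds were given as a 10-dose 3-fold series from a 120 μM 2x working solution for 72 h at 37°C, 5% CO2. Viability was read by CellTiter-Glo luminescence.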

Brain homogenate binding = type: in vitro ADME; details: CD-1 mouse brain homogenate
Pharmacokinetics in mice = type: in vivo, CD-1 mice; details: 10 mg/kg PO
Method in brief: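 Fasted male CD-1 mice (3 per group) received a single oral 10 mg/kg dose as a suspension. Blood and brain were sampled at 1, 3 and 8 h. Plasma was obtained by centrifugation and stored below −20 °C. Plasma and brain concentrations were measured by LC−MS/MS. Parameters came from noncompartmental analysis, and brain/plasma ratio is given at the indicated time.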

Plasma protein binding [5] = type: in vitro ADME
[6] = Microsomal stability, mouse liver microsomes; type: in vitro ADME
MDCK-MDR1 = type: in vitro ADME
hERG = hERG (Homo sapiens, UniProt Q12809); test: hERG inhibition in CHO cell; type: cell-based; details: read-out: hERG inhibition CHO cell IC50
Sequence of hERG (Q12809 whole entry): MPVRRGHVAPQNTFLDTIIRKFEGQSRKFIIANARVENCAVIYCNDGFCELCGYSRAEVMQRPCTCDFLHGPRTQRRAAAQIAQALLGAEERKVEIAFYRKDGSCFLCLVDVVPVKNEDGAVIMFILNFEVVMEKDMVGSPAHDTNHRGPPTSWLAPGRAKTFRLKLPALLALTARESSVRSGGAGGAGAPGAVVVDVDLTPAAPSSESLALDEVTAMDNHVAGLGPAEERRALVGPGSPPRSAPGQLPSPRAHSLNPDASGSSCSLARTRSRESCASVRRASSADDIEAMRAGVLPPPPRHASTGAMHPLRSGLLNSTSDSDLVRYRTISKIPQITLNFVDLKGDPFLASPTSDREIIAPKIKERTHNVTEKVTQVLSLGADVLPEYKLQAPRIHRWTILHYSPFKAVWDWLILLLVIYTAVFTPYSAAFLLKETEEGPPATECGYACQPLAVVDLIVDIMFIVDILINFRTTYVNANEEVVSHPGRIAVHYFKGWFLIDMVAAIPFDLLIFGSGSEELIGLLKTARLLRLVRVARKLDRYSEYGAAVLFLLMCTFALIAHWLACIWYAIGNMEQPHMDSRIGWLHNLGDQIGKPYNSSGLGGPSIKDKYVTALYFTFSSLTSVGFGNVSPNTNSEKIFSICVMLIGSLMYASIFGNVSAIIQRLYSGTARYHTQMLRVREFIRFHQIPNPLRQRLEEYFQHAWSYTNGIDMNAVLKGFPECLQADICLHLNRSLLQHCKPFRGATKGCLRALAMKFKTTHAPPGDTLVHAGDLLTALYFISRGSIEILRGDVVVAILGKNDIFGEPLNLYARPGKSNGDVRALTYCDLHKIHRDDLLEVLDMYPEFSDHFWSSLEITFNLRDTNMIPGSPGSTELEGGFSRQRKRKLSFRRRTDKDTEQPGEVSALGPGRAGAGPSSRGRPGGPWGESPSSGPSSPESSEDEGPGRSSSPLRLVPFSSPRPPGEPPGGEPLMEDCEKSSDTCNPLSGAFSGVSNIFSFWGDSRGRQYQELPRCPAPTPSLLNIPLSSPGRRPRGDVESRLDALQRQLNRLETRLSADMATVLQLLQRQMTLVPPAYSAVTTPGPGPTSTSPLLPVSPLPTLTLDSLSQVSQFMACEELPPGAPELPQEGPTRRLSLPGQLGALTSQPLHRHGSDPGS

Plasma protein binding [7] = type: in vitro ADME; details: CD-1 mouse plasma
TgME49-FLuc tachyzoites [8] = type: in vivo, Toxoplasma gondii; details: Ifngr1-/- mice, 0.25 mg/ml in drinking water, n=11
[9] = Toxoplasma gondii, read-out: TgME49 EC90
[10] = formulation A, na = not detected
[11] = Experiment 1, 0.25 mg/ml in drinking water

## O=C1C(O)=C([C@H]2CC[C@H](c3ccc(Cl)cc3)CC2)C(=O)c2ccccc21 [Atovaquone]
TgME49-Fluc [1]
  potency after 4 h treatment vs continuous treatment (in words): only effective when used for 72 h treatment
TgME49-EW intact cysts; 3X EC90, 24 h treatment
  activity on intact cysts (in words): among the most effective compounds in this assay
TgME49-Fluc [2]; Toxoplasma gondii
  EC50: 71 nM
TgME49-Fluc [2]; [9]
  EC90: 163 nM
[3]; pH 8.2, read-out: Tg68 EC50 (Alkaline)
  EC50: 1590 nM
[3]; read-out: Tg68 EC50 (Glutamine)
  EC50: 52 nM
TgME49-EW bradyzoites
  inhibition of outgrowth of liberated bradyzoites (in words): only active when used continuously

## COc1ccc(NC(=O)N2CCCCN3[C@H](CN(C)C)[C@H](c4ccc(C#Cc5ccccc5)cc4)[C@@H]3C2)cc1 [BRD7929]
TgME49-FLuc tachyzoites [4]; Experiment 1, 10 mg/kg QD
  weight loss: little weight loss
TgME49-FLuc tachyzoites [4]; Experiment 1, 10 mg/kg QD p.o. 4-10 DPI
  Survivors: 8
TgME49-FLuc tachyzoites [4]; Experiment 1, 10 mg/kg QD, outgrowth in HFF culture
  Culture positive: 1
TgME49-FLuc tachyzoites [4]; Experiment 1, 10 mg/kg QD, plaquing assay after 14 days
  Plaque positive: 1
TgME49-FLuc tachyzoites [4]; Experiment 1, 10 mg/kg QD, EC50 determination using TgME49 expressing firefly luciferase
  EC50 of recovered parasites: No change
TgME49-FLuc tachyzoites [4]; Experiment 1, 10 mg/kg QD, brain homogenate outgrowth
  mice harboring chronic infection (of 8): 1
TgRH-PheRS[L497I]-FLuc
  TgL497I EC50/ Parental EC50 (FR): 78
HepG2 cells; HepG2 CC50 / EC50 TgME49
  SI: 147
HepG2 cells; read-out: HepG2 CC50, Table 2
  CC50: 6.07 µM
TgME49-EW intact cysts; 3X EC90, 24 h treatment followed by washing and plating without compound
  inhibition of outgrowth from intact cysts: up to 50%
TgME49-Fluc [2]; read-out: Tg EC90, Table 3
  EC90: 134 ± 85 nM
TgME49-Fluc [2]; ME49 expressing firefly luciferase, Table 2
  EC50: 41 nM
TgME49-Fluc [2]; read-out: TgME49 EC90, ME49 expressing firefly luciferase, Table 2
  EC90: 139 nM
THP-1 cells; THP-1 CC50 / EC50 TgME49
  SSII: 24
THP-1 cells; read-out: THP-1 CC50, Table 2
  CC50: 1010 nM
Brain homogenate binding
  Brain Homogenate binding %(CD-1 mouse): 99.98%
[3]; in vitro differentiated bradyzoites vs tachyzoites
  fold elevation of bradyzoite EC50 compared to tachyzoite conditions: 3 to 5 fold
Pharmacokinetics in mice; formulation A (75% PEG300, 25% D5W), na = not detected
  Plasma Cmax/D: 40.6 ± 10.4 ng/mL
Pharmacokinetics in mice; formulation A, 8h
  Mouse B/P (time): 4.4 (8h)
Pharmacokinetics in mice; [10]
  Brain AUClast/D: 807 ng·h/mL
  Brain Cmax/D: 179 ± 60.7 ng/mL
  Plasma AUClast/D: 220.9 ng·h/mL
Plasma protein binding [5]
  Plasma protein binding % (human): 99.56%
[6]; calculated with mouse liver blood flow of 90ml/min/kg, second value of cell
  Eh (hepatic extraction): 0.40
[6]; mouse liver microsomes, first value of cell
  Microsomal stability mouse: 15.41 µL/min/mg
MDCK-MDR1
  MDCK-MDR1 Permeability A-B Papp: 0.28 10^−6cm/s
  MDCK-MDR1 Permeability B-A Papp: 9.62 10^−6cm/s
hERG
  IC50: 540 nM
Plasma protein binding [7]
  Plasma protein binding % (CD-1 mouse): 99.6%

## CCc1nc(N)nc(N)c1-c1ccc(Cl)cc1 [Pyrimethamine]
TgME49-Fluc [1]
  potency after 4 h treatment vs continuous treatment (in words): only effective when used for 72 h treatment
TgME49-Fluc [2]; Toxoplasma gondii
  EC50: 330 nM
TgME49-Fluc [2]; [9]
  EC90: 551 nM
TgME49-EW bradyzoites
  inhibition of outgrowth of liberated bradyzoites (in words): only active when used continuously

## Nc1ccc(S(=O)(=O)Nc2ncccn2)cc1 [Sulfadiazine]
TgME49-FLuc tachyzoites [4]; [11]
  weight loss: little weight loss
  Culture positive: 6
  Plaque positive: 7
  Survivors: 8
TgME49-FLuc tachyzoites [4]; Experiment 1, sulfadiazine in drinking water
  mice harboring chronic infection (of 8): 7
TgME49-FLuc tachyzoites [8]
  survival vs vehicle control: survived significantly longer
